Key:
Cavia porcellus [1] = assay: Antiplatelet activity in guinea pig assessed as inhibition of 0.45 ug/ml ADP-induced platelet aggregation measured as area between aggregation curve and baseline transmittance at 30 mg/kg, po for 4 days measured at 2 hrs post last dose by aggregometric analysis relative to control; type: functional
Outline: (§1)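 Guinea pigs were dosed by stomach tube at the stated dose daily for 4 days, with an untreated control group kept in parallel. Blood was taken by heart puncture 2 h after the last dose, and citrated PRP was isolated and adjusted. ADP was added in vitro. Total response was the area between the aggregation curve and baseline transmittance over 5 min, measured by planimeter. Percent inhibition came from group-average total response, treated vs control.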

[2] = Antiplatelet activity in human platelet rich plasma assessed as inhibition of platelet factor-3 release at 100 ug/ml after 20 mins relative to control; type: functional
Outline: (§2)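 Test compound solution was incubated in human citrated PRP at 37° for 20 min. PF3 activity was then measured by a modified Stypven test, with plasma diluted 1:10.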

Cavia porcellus [3] = assay: Antiplatelet activity in guinea pig assessed as inhibition of 0.8 ug/ml ADP-induced platelet aggregation measured as change in light transmittance at 30 mg/kg, po for 4 days measured at 2 hrs post last dose by aggregometric analysis relative to control; type: functional
Outline: (§3)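 Dosing was oral by stomach tube for 4 days, alongside an untreated control group. Blood was drawn by heart puncture 2 h after the final dose, then citrated PRP was isolated and adjusted for aggregometry. ADP was added in vitro at the stated concentration. The read-out was the maximum increase in light transmittance (ΔT); group means were compared, treated vs control.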

Cavia porcellus [4] = assay: Toxicity in guinea pig assessed as mortality at 300 mg/kg, po measured after third dose; type: organism-based; design: dose 300 mg/kg, route oral; conditions: in vivo
[5] = Antiplatelet activity in human platelet rich plasma assessed as inhibition of ADP-induced platelet aggregation at 30 ug/ml after 20 mins by aggregometric analysis relative to control; type: functional
Outline: (§4)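 Human blood came from fasting donors who had taken no drugs for 5 days. It was citrated 1:9 with 3.8% sodium citrate. PRP was prepared at 100g for 10 min and PPP at 1500g for 15 min, and PRP was diluted with autologous PPP to 400000 platelets/mm³. Compound or saline control was incubated 20 min at 37°, then ADP was added at 2 μg/ml final. Percent inhibition was calculated from maximal ΔT, test vs control.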

Cavia porcellus [6] = assay: Antiplatelet activity in guinea pig assessed as inhibition of 0.8 ug/ml ADP-induced platelet aggregation measured as change in light transmittance at 100 mg/kg, po for 4 days measured at 2 hrs post last dose by aggregometric analysis relative to control; type: functional; outline: as §3
Cavia porcellus [7] = assay: Antiplatelet activity in guinea pig assessed as inhibition of 0.45 ug/ml ADP-induced platelet aggregation measured as change in light transmittance at 30 mg/kg, po for 4 days measured at 2 hrs post last dose by aggregometric analysis relative to control; type: functional; outline: as §3
[8] = Antiplatelet activity in human platelet rich plasma assessed as inhibition of ADP-induced platelet aggregation at 100 ug/ml after 20 mins by aggregometric analysis relative to control; type: functional; outline: as §4
Cavia porcellus [9] = assay: Antiplatelet activity in guinea pig assessed as inhibition of 0.8 ug/ml ADP-induced platelet aggregation measured as area between aggregation curve and baseline transmittance at 30 mg/kg, po for 4 days measured at 2 hrs post last dose by aggregometric analysis relative to control; type: functional; outline: as §1
[10] = Antiplatelet activity in human platelet rich plasma assessed as platelet factor-3 release at 300 ug/ml after 20 mins relative to control
Cavia porcellus [11] = assay: Antiplatelet activity in guinea pig assessed as inhibition of 0.8 ug/ml ADP-induced platelet aggregation measured as area between aggregation curve and baseline transmittance at 100 mg/kg, po for 4 days measured at 2 hrs post last dose by aggregometric analysis relative to control; type: functional; outline: as §1
Cavia porcellus [12] = assay: Antiplatelet activity in guinea pig assessed as inhibition of 0.45 ug/ml ADP-induced platelet aggregation measured as area between aggregation curve and baseline transmittance at 100 mg/kg, po for 4 days measured at 2 hrs post last dose by aggregometric analysis relative to control; type: functional; outline: as §1
[13] = Antiplatelet activity in human platelet rich plasma assessed as inhibition of ADP-induced platelet aggregation at 10 ug/ml after 20 mins by aggregometric analysis relative to control; type: functional; outline: as §4
Cavia porcellus [14] = assay: Antiplatelet activity in guinea pig assessed as 0.45 ug/ml ADP-induced platelet aggregation measured as change in light transmittance at 100 mg/kg, po for 4 days measured at 2 hrs post last dose by aggregometric analysis
[15] = Antiplatelet activity in human platelet rich plasma assessed as inhibition of platelet factor-3 release at 30 ug/ml after 20 mins relative to control; type: functional; outline: as §2

CC(/N=C1/CCCCCN1)c1cccc2ccccc12.Cl (stereo not drawn)
inhibition in vivo at 30 mg/kg (Cavia porcellus [1]): 33%
%max [2]: 0.003%
ΔT % at 30 mg/kg (Cavia porcellus [3]): 29%
Activity (Cavia porcellus [4]): Toxic
inhibition at 30 µg/mL [5]: 46%
ΔT % at 100 mg/kg (Cavia porcellus [6]): 21.6%
ΔT % at 30 mg/kg (Cavia porcellus [7]): 7%
inhibition at 100 µg/mL [8]: 70%
inhibition in vivo at 30 mg/kg (Cavia porcellus [9]): 0%
%max [10]: 0.037%
inhibition in vivo at 100 mg/kg (Cavia porcellus [11]): 0%
inhibition in vivo at 100 mg/kg (Cavia porcellus [12]): 0%
inhibition at 10 µg/mL [13]: 0%
ΔT % at 100 mg/kg (Cavia porcellus [14]): 7.1%

CCCCCCCCCCCCCc1ccc(C(C)/N=C2\CCCCCN2)cc1 (stereo not drawn)
inhibition at 30 µg/mL [5]: 33%
inhibition at 100 µg/mL [8]: 100%
inhibition at 10 µg/mL [13]: 16%

CCCCCCCCCCCCOc1ccc(C(C)/N=C2\CCCCCN2)cc1 (stereo not drawn)
inhibition at 100 µg/mL [8]: 64%

CC(/N=C1\CCCCCN1)c1ccc(C2CCCCC2)cc1.Cl (stereo not drawn)
%max [2]: 0.004%
inhibition at 30 µg/mL [5]: 31%
inhibition at 100 µg/mL [8]: 100%
%max [10]: 0.62%
inhibition at 10 µg/mL [13]: 9%

CC(/N=C1\CCCCCN1)c1ccc(-c2ccccc2)cc1.Cl (stereo not drawn)
%max [2]: 0.04%
inhibition at 30 µg/mL [5]: 44%
inhibition at 100 µg/mL [8]: 100%
%max [10]: 0.76%
inhibition at 10 µg/mL [13]: 0%

CC(/N=C1\CCCCCN1)c1ccc(CCc2ccccc2)cc1.Cl (stereo not drawn)
%max [2]: 0.013%
inhibition at 30 µg/mL [5]: 37%
inhibition at 100 µg/mL [8]: 78%
%max [15]: 0%
%max [10]: 0.91%
inhibition at 10 µg/mL [13]: 8%

CC(/N=C1\CCCN1C)c1ccc(CCc2ccccc2)cc1 (stereo not drawn)
inhibition at 30 µg/mL [5]: 29%
inhibition at 100 µg/mL [8]: 100%

CC(/N=C1\CCCCCN1)c1ccc(C=C(c2ccccc2)c2ccccc2)cc1.Cl (stereo not drawn)
%max [2]: 0.23%
inhibition at 30 µg/mL [5]: 21%
inhibition at 100 µg/mL [8]: 100%
%max [10]: 2.3%
inhibition at 10 µg/mL [13]: 0%

CC(/N=C1\CCCCCN1)c1ccc(C=C2c3ccccc3-c3ccccc32)cc1.Cl (stereo not drawn)
%max [2]: 0.02%
inhibition at 30 µg/mL [5]: 38%
inhibition at 100 µg/mL [8]: 100%
%max [10]: 0.42%
inhibition at 10 µg/mL [13]: 6%

CC(/N=C1\CCCCCN1)c1ccc(Oc2ccccc2)cc1.Cl (stereo not drawn)
inhibition in vivo at 30 mg/kg (Cavia porcellus [1]): 53%
%max [2]: 0.01%
ΔT % at 30 mg/kg (Cavia porcellus [3]): 42.2%
inhibition at 30 µg/mL [5]: 25%
ΔT % at 100 mg/kg (Cavia porcellus [6]): 49%
ΔT % at 30 mg/kg (Cavia porcellus [7]): 24.4%
inhibition at 100 µg/mL [8]: 100%
inhibition in vivo at 30 mg/kg (Cavia porcellus [9]): 38%
%max [10]: 0.26%
inhibition in vivo at 100 mg/kg (Cavia porcellus [11]): 8%
inhibition in vivo at 100 mg/kg (Cavia porcellus [12]): 29%
inhibition at 10 µg/mL [13]: 15%
ΔT % at 100 mg/kg (Cavia porcellus [14]): 17.7%

CC(/N=C1\CCCCCN1)c1ccccc1OCCc1ccccc1 (stereo not drawn)
inhibition at 30 µg/mL [5]: 30%
inhibition at 100 µg/mL [8]: 81%
inhibition at 10 µg/mL [13]: 11%

CC(/N=C1\CCCCCN1)c1ccc(OCCCc2ccccc2)cc1 (stereo not drawn)
inhibition at 100 µg/mL [8]: 74%

CC(/N=C1\CCCCCN1)c1ccc(OCCCOc2ccccc2)cc1 (stereo not drawn)
inhibition at 30 µg/mL [5]: 14%
inhibition at 100 µg/mL [8]: 100%
inhibition at 10 µg/mL [13]: 0%

CC(/N=C1\CCCN1)c1cccc(OCCCCOc2ccccc2)c1 (stereo not drawn)
inhibition at 30 µg/mL [5]: 16%
inhibition at 100 µg/mL [8]: 100%
inhibition at 10 µg/mL [13]: 0%

CC(/N=C1\CCCCCN1)c1cc(C(C)(C)C)cc2c1CCC2(C)C (stereo not drawn)
inhibition at 30 µg/mL [5]: 22%
inhibition at 100 µg/mL [8]: 100%
inhibition at 10 µg/mL [13]: 0%

Cc1cc2c(cc1C(C)/N=C1\CCCCCN1)C(C)(C)CCC2(C)C (stereo not drawn)
inhibition at 100 µg/mL [8]: 77%

CC(/N=C1\CCCCCN1)c1ccc2c(c1)Cc1ccccc1-2.Cl (stereo not drawn)
%max [2]: 0.06%
inhibition at 30 µg/mL [5]: 43%
inhibition at 100 µg/mL [8]: 100%
%max [10]: 1.5%
inhibition at 10 µg/mL [13]: 0%

CC(/N=C1\CCCCCCCN1)c1ccc2c(c1)Cc1ccccc1-2 (stereo not drawn)
inhibition at 30 µg/mL [5]: 62%
inhibition at 100 µg/mL [8]: 100%
inhibition at 10 µg/mL [13]: 6%

CC(/N=C1\CCCCCN1)c1ccc2c(ccc3ccccc32)c1.Cl (stereo not drawn)
%max [2]: 0.06%
inhibition at 30 µg/mL [5]: 43%
inhibition at 100 µg/mL [8]: 100%
%max [10]: 2.6%
inhibition at 10 µg/mL [13]: 4%

CC(/N=C1\CCCN1)c1ccc2oc3ccccc3c2c1 (stereo not drawn)
inhibition at 30 µg/mL [5]: 42%
inhibition at 100 µg/mL [8]: 100%
inhibition at 10 µg/mL [13]: 10%

CC(/N=C1\CCCCCN1)c1ccc2oc3ccccc3c2c1 (stereo not drawn)
inhibition at 100 µg/mL [8]: 67%

CC(/N=C1\CCCCCN1)c1ccc2sc3ccccc3c2c1.Cl (stereo not drawn)
inhibition in vivo at 30 mg/kg (Cavia porcellus [1]): 0%
%max [2]: 0.013%
ΔT % at 30 mg/kg (Cavia porcellus [3]): 43.6%
inhibition at 30 µg/mL [5]: 52%
ΔT % at 100 mg/kg (Cavia porcellus [6]): 53.6%
ΔT % at 30 mg/kg (Cavia porcellus [7]): 20.4%
inhibition at 100 µg/mL [8]: 100%
inhibition in vivo at 30 mg/kg (Cavia porcellus [9]): 3%
%max [10]: 0.18%
inhibition in vivo at 100 mg/kg (Cavia porcellus [11]): 0%
inhibition in vivo at 100 mg/kg (Cavia porcellus [12]): 0%
inhibition at 10 µg/mL [13]: 2%
ΔT % at 100 mg/kg (Cavia porcellus [14]): 32%

O=C(CO)OC(CC1CCCCN1)c1ccc(C=C2c3ccccc3-c3ccccc32)cc1 (stereo not drawn)
%max [2]: 0.162%
inhibition at 30 µg/mL [5]: 28%
inhibition at 100 µg/mL [8]: 99%
%max [15]: 0.003%
%max [10]: 0.747%
inhibition at 10 µg/mL [13]: 1%

CCN(CC)CCN(CC(O)c1ccccc1)c1cc(Cl)ccc1Cl (stereo not drawn)
%max [2]: 0.1%
inhibition at 30 µg/mL [5]: 10%
inhibition at 100 µg/mL [8]: 62%
%max [10]: 0.52%

Reference: ChEMBL document CHEMBL3272255, “Substituted alpah-methylbenzyl and tricyclic arylalkyl lactamimides as inhibitors of blood platelet aggregation” (J Med Chem, 1976)
